Assay [1] deals with T1, Integrase (Human immunodeficiency virus 1, UniProt Q7ZJM1). In words: Inhibition of strand transfer activity of HIV1 integrase. A digest of the protocol:
(§1)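 Then 20 nM 5′-32P-labeled 21-mer oligonucleotide added for 1 h. Quenched with formamide loading dye. % inhibition from 19-mer (3′-processing) or strand transfer product fractions versus DNA-alone and DNA+IN controls. IC50 from log concentration versus % inhibition plot.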

Assay [2] concerns the target T1, Integrase. In words: Inhibition of 3'-processing activity of HIV1 integrase. A digest of the protocol:
as §1

Each structure is given as a SMILES string.

T1 sequence (Q7ZJM1 whole entry): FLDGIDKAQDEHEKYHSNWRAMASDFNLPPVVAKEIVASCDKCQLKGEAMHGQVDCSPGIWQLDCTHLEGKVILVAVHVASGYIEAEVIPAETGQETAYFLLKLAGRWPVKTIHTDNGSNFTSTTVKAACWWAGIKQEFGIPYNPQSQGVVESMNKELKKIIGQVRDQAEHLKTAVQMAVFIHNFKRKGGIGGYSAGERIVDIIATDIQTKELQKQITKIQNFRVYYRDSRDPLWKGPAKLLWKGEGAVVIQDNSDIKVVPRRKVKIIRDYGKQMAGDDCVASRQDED

Regarding `CN(C)CCCN1C(=O)C(=O)C(C(=O)c2cccs2)C1c1cccs1` (configuration not stated) [1-(3-(dimethylamino)propyl)-3-hydroxy-5-(thiophen-2-yl)-4-(thiophene-2-carbonyl)-1H-pyrrol-2(5H)-one], the IC50 in assay [1] and in assay [2] was over 100 µM each time.

On to `COc1ccc(C2C(C(=O)c3ccc(F)cc3)C(=O)C(=O)N2CCN(C)C)cc1OC` (configuration not stated) [5-(3,4-dimethoxyphenyl)-1-(2-(dimethylamino)ethyl)-4-(4-fluorobenzoyl)-3-hydroxy-1H-pyrrol-2(5H)-one], for which the IC50 in assay [1] and in assay [2] was over 1000 µM throughout.

On to `NCCCCCCNC(=O)c1c(O)c2ccccc2oc1=O` [N-(6-aminohexyl)-4-hydroxy-2-oxo-2H-chromene-3-carboxamide], for which the IC50 in assay [1] and in assay [2] was over 100 µM each time.

Consider `COc1ccc(C2C(C(=O)c3ccccc3)C(=O)C(=O)N2CCCO)cc1OC` (configuration not stated) [4-benzoyl-5-(3,4-dimethoxyphenyl)-3-hydroxy-1-(3-hydroxypropyl)-1H-pyrrol-2(5H)-one], for which the 50% inhibitory concentration (IC50) in assay [1] and in assay [2] was over 100 µM throughout.

Regarding `Cc1ccc(C(=O)C2C(=O)C(=O)N(CCN(C)C)C2c2ccccc2F)cc1` (configuration not stated) [1-(2-(dimethylamino)ethyl)-5-(2-fluorophenyl)-3-hydroxy-4-(4-methylbenzoyl)-1H-pyrrol-2(5H)-one], the 50% inhibitory concentration (IC50) in assay [1] and in assay [2] was over 1000 µM each time.

Consider `O=C1C(=O)N(CCCN2CCOCC2)C(c2ccccc2F)C1C(=O)c1ccc(F)cc1` (configuration not stated) [4-(4-fluorobenzoyl)-5-(2-fluorophenyl)-3-hydroxy-1-(3-morpholinopropyl)-1H-pyrrol-2(5H)-one], for which the IC50 in assay [1] and in assay [2] was over 1000 µM each time.

Values taken from BindingDB's records for doi:10.1021/jm0510629 (University of Houston, 2006).
